According to ChEMBL document CHEMBL5678806, “NMS-P937, an orally available, specific small-molecule polo-like kinase 1 inhibitor with antitumor activity in solid and hematologic malignancies” (Mol Cancer Ther, 2012):
The source made the active and inactive calls. The calls are words filed in the database; no cut-off is given here.

Experiments:
[1] = target: Inhibitor of nuclear factor kappa-B kinase subunit beta (Homo sapiens, UniProt O14920); experiment: Inhibition of IKK2 (unknown origin) in presence of [gamma-33P]ATP
Inhibitor of nuclear factor kappa-B kinase subunit beta, sequence (O14920 whole entry): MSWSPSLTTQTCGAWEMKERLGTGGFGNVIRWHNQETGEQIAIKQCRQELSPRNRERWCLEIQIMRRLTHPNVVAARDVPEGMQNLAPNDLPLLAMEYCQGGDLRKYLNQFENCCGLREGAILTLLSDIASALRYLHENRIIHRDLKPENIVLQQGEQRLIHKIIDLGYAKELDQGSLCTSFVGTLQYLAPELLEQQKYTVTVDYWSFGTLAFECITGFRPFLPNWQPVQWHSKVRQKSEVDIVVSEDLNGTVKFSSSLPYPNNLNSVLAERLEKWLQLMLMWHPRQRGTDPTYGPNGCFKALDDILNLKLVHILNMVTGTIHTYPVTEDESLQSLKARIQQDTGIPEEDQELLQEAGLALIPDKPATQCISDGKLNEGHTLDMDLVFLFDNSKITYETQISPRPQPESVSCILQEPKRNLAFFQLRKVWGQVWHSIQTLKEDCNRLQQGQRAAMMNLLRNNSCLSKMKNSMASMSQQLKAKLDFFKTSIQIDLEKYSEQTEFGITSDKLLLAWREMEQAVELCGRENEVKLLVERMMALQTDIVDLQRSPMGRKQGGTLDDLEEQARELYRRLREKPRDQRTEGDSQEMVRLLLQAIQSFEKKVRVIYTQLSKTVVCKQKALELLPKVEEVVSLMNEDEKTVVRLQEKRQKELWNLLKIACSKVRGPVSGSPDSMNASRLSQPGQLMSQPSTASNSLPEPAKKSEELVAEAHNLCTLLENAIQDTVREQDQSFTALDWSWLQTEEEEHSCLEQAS

[2] = target: Tyrosine-protein kinase JAK1 (Homo sapiens, UniProt P23458); experiment: Inhibition of JAK1 (unknown origin) in presence of [gamma-33P]ATP
[3] = target: Tyrosine-protein kinase Lyn (Homo sapiens, UniProt P07948); experiment: Inhibition of LYN (unknown origin) in presence of [gamma-33P]ATP
Tyrosine-protein kinase Lyn, sequence (P07948 whole entry): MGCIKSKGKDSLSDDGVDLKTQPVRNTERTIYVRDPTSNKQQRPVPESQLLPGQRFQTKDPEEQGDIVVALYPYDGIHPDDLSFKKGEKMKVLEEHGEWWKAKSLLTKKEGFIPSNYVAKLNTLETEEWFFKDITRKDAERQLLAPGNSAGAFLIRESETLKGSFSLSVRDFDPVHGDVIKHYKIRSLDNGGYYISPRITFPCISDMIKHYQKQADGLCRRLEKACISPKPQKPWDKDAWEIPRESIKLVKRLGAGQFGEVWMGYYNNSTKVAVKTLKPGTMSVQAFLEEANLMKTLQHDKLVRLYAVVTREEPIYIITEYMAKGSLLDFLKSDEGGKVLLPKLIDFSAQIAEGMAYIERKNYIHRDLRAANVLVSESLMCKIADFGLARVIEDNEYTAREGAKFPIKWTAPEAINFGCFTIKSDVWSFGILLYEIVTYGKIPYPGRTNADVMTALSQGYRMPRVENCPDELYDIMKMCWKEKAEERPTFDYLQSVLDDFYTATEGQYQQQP

[4] = target: Serine/threonine-protein kinase pim-1 (Homo sapiens, UniProt P11309); experiment: Inhibition of PIM1 (unknown origin) in presence of [gamma-33P]ATP
Serine/threonine-protein kinase pim-1, sequence (P11309 whole entry): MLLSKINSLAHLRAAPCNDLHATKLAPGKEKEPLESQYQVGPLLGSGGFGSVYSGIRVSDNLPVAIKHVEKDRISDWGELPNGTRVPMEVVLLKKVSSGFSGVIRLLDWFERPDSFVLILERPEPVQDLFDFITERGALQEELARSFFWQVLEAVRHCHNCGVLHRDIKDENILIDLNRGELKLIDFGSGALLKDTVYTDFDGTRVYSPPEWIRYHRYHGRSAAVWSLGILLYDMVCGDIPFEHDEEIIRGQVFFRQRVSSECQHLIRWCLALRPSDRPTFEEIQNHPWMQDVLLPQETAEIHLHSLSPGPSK

[5] = target: Tyrosine-protein kinase BTK (Homo sapiens) (UniProt Q06187); experiment: Inhibition of N-terminal His6-tagged recombinant full-length human BTK expressed in baculovirus infected Sf21 cells assessed as residual activity at 0.1 uM relative to control
Tyrosine-protein kinase BTK (Homo sapiens), sequence (Q06187 whole entry): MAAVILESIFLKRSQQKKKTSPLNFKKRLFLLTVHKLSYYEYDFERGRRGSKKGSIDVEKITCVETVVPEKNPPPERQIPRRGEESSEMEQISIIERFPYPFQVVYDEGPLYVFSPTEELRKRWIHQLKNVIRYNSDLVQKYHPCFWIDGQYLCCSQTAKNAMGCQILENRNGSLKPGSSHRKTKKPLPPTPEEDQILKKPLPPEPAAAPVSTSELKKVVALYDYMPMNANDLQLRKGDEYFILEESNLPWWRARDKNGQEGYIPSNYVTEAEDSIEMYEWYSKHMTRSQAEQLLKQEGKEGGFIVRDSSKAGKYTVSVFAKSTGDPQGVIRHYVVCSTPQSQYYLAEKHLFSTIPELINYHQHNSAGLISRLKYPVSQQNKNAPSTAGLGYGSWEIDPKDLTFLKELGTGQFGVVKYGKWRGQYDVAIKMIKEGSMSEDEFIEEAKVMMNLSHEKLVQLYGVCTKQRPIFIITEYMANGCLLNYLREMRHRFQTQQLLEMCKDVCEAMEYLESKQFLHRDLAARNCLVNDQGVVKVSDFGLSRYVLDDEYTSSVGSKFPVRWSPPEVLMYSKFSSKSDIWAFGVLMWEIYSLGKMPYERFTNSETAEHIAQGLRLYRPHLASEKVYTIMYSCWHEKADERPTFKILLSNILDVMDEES

[6] = target: Tyrosine-protein kinase Lyn (Mus musculus) (UniProt P25911); experiment: Inhibition of N-terminal his6-tagged recombinant full-length mouse Lyn expressed in baculovirus infected Sf21 cells assessed as residual activity at 0.1 uM relative to control
[7] = target: Serine/threonine-protein kinase Nek3 (Homo sapiens) (UniProt P51956); experiment: Inhibition of N-terminal 6His-tagged recombinant full length human NEK3 expressed in baculovirus infected Sf21 cells assessed as residual activity at 0.1 uM relative to control
Serine/threonine-protein kinase Nek3 (Homo sapiens), sequence (P51956 whole entry): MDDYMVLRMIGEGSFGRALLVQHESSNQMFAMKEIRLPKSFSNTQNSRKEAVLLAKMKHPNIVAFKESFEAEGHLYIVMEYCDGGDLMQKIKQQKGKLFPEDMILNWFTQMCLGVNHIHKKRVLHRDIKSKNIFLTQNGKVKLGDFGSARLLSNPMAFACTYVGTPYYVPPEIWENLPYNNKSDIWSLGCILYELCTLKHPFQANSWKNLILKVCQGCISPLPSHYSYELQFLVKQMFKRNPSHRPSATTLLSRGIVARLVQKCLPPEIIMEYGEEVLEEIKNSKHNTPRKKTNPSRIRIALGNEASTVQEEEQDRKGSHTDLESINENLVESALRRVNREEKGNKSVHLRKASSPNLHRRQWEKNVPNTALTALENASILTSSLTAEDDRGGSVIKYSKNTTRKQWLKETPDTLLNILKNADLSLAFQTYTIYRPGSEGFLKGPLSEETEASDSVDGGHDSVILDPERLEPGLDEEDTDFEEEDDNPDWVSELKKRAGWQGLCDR

[8] = target: Angiopoietin-1 receptor (Homo sapiens) (UniProt Q02763); experiment: Inhibition of N-terminal His6-tagged recombinant human Tie2 (771 to end residues) expressed in baculovirus infected Sf21 cells assessed as residual activity at 0.1 uM relative to control
[9] = tested on: Angiopoietin-1 receptor (Homo sapiens), Q02763 [R849W]; experiment: Inhibition of N-terminal His6-tagged recombinant human Tie2 (771 to end residues) R849W mutant expressed in baculovirus infected Sf21 cells assessed as residual activity at 0.1 uM relative to control
Angiopoietin-1 receptor (Homo sapiens), Q02763 [R849W], sequence (Q02763 whole entry R849W): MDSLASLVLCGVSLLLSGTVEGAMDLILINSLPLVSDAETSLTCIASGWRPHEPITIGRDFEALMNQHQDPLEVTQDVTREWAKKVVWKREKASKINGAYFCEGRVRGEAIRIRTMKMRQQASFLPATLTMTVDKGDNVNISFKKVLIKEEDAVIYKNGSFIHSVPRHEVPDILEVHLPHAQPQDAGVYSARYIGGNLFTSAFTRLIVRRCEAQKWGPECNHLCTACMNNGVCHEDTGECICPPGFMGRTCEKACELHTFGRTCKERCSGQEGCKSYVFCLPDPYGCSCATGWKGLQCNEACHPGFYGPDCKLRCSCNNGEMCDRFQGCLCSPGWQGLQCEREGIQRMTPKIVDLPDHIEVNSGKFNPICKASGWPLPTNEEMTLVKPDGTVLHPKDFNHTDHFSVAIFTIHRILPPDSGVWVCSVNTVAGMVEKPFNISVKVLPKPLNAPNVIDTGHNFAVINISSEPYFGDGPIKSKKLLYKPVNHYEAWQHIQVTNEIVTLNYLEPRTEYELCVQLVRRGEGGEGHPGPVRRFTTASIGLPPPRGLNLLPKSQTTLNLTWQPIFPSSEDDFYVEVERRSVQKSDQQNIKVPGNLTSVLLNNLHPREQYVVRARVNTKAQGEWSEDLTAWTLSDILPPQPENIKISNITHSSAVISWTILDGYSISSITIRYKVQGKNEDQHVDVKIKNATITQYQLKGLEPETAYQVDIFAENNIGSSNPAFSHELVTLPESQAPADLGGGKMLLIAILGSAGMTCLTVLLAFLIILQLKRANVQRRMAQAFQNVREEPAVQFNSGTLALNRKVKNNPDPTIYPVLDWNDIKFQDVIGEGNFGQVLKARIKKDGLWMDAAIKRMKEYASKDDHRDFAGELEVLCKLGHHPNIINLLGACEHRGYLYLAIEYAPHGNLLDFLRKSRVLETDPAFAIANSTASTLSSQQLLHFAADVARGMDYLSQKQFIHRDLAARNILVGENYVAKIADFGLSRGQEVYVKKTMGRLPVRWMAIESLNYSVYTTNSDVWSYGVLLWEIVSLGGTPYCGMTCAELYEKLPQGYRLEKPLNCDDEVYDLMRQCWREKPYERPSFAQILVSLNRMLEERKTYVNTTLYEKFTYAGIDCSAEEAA

[10] = target: Tyrosine-protein kinase ZAP-70 (Homo sapiens) (UniProt P43403); experiment: Inhibition of C-terminal His6 tagged recombinant human full length ZAP-70 expressed in Sf21 cells assessed as residual activity at 0.1 uM relative to control
[11] = target: Casein kinase I isoform gamma-2 (Homo sapiens) (UniProt P78368); experiment: Inhibition of N-terminal 6His-tagged recombinant human CK1gamma2 ( 18 to end residues) expressed in baculovirus infected Sf21 cells assessed as residual activity at 1 uM relative to control
Casein kinase I isoform gamma-2 (Homo sapiens), sequence (P78368 whole entry, looked up, canonical isoform): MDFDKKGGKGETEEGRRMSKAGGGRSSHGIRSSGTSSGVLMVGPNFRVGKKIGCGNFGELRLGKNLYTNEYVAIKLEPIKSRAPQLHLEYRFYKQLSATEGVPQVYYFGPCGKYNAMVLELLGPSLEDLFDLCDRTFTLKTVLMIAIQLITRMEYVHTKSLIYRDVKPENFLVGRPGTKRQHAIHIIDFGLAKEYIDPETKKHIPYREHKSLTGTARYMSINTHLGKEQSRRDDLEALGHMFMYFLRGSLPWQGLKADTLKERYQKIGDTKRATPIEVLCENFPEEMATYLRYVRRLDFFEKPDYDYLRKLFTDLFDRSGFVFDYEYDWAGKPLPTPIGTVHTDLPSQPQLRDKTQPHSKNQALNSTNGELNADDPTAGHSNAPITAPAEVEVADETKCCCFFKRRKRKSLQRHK

[12] = target: Casein kinase I homolog 1 (Saccharomyces cerevisiae S288c) (UniProt P23291); experiment: Inhibition of yeast CK1 assessed as residual activity at 1 uM relative to control
[13] = target: Rho-associated protein kinase 1 (Homo sapiens) (UniProt Q13464); experiment: Inhibition of N-terminal His6-tagged recombinant human ROCK-I (17 to 535 residues) expressed in baculovirus infected Sf21 cells assessed as residual activity at 1 uM relative to control
[14] = target: Ribosomal protein S6 kinase alpha-2 (Homo sapiens) (UniProt Q15349); experiment: Inhibition of N-terminal His6-tagged recombinant full-length human Rsk3 expressed in Sf21 cells assessed as residual activity at 1 uM relative to control
Ribosomal protein S6 kinase alpha-2 (Homo sapiens), sequence (Q15349 whole entry): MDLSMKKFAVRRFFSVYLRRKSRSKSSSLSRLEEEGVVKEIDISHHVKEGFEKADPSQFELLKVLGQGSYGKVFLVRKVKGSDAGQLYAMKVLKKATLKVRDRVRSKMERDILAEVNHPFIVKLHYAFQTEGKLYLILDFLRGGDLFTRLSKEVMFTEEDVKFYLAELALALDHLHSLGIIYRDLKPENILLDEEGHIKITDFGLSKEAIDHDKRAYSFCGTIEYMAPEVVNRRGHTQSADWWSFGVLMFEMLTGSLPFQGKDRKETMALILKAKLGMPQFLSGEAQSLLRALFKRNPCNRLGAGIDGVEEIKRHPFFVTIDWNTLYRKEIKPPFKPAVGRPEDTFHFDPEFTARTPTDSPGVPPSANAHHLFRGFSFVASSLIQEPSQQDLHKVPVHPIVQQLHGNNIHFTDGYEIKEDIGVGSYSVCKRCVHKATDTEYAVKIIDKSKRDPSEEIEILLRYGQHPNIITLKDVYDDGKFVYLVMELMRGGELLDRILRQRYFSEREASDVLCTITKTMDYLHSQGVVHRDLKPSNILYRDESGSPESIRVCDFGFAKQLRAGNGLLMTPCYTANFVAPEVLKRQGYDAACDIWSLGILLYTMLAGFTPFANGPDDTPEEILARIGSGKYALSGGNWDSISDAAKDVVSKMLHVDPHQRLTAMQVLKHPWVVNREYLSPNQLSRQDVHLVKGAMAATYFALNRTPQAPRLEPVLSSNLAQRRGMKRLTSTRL

SAOS-2 = experiment: Antiproliferative activity against human SAOS-2 cells assessed as inhibition of cell growth incubated for 72 hrs by cell-titer glo assay; type: functional, cell-based; settings: SAOS-2, 72 h
In short: (§1)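 Cells from ATCC or ECACC, kept in supplier-recommended medium with 1% penicillin-streptomycin at 37°C, 5% CO₂. Seeded at 10,000–30,000/cm² (adherent) or 100,000/mL (nonadherent) in medium with 10% fetal calf serum. Dosed after 24 h in duplicate with serial dilutions. Viable cells read by CellTiter-Glo 72 h later. IC50 from sigmoidal fit. At least two independent experiments.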

T98G = experiment: Antiproliferative activity against human T98G cells assessed as inhibition of cell growth incubated for 72 hrs by cell-titer glo assay; type: functional, cell-based
C-33-A = experiment: Antiproliferative activity against human C-33-A cells assessed as inhibition of cell growth incubated for 72 hrs by cell-titer glo assay; type: functional, cell-based
In short: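 Cells seeded 10,000–30,000/cm² (adherent) or 100,000/mL (suspension) in medium with 10% fetal calf serum; after 24 h treated in duplicate with serial dilutions for 72 h. Viable cells read by CellTiter-Glo luminescence; IC50 from sigmoidal fit; at least two independent experiments.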

[15] = Antiproliferative activity against human Lovo/DX cells assessed as inhibition of cell growth incubated for 72 hrs by cell-titer glo assay; type: functional, cell-based
In short: (§2)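 Cells seeded at 10,000–30,000/cm² (adherent) or 100,000/mL (nonadherent) in medium with 10% fetal calf serum; after 24 h, treated in duplicate with serial dilutions for 72 h. Viable cell number read by CellTiter-Glo luminescence; IC50 from sigmoidal fit; at least two independent experiments.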

[16] = Antiproliferative activity against human HCC15 cells assessed as inhibition of cell growth incubated for 72 hrs by cell-titer glo assay; type: functional, cell-based; settings: HCC15, 72 h; in short: as §2
SK-MES-1 = experiment: Antiproliferative activity against human SK-MES-1 cells assessed as inhibition of cell growth incubated for 72 hrs by cell-titer glo assay; type: functional, cell-based; settings: SK-MES-1, 72 h
[17] = Antiproliferative activity against human NPA cells assessed as inhibition of cell growth incubated for 72 hrs by cell-titer glo assay; type: functional, cell-based; in short: as §1
HL-60 = experiment: Antiproliferative activity against human HL-60 cells assessed as inhibition of cell growth incubated for 72 hrs by cell-titer glo assay; type: functional, cell-based; settings: HL-60, 72 h; in short: as §2
[18] = Clearance in Sprague-Dawley rat at 10 mg/kg, iv by LC-MS analysis; type: ADME, organism-based; settings: in vivo
[19] = Volume of distribution at steady state in nu/nu mouse at 10 mg/kg, iv by LC-MS analysis; type: ADME, organism-based; settings: in vivo, read-out: Vdss
[20] = Half-life in nu/nu mouse at 10 mg/kg, iv by LC-MS analysis; type: ADME, organism-based; settings: in vivo
[21] = Half-life in male cynomolgus monkey at 5 mg/kg, iv by LC-MS analysis; type: ADME, organism-based, Macaca fascicularis; settings: in vivo
[22] = AUC in nu/nu mouse at 10 mg/kg, iv by LC-MS analysis; type: ADME, organism-based; settings: in vivo
[23] = Half-life in nu/nu mouse at 10 mg/kg, po by LC-MS analysis; type: ADME, organism-based; settings: in vivo
[24] = Toxicity in nu/nu mouse xenografted with human HCT-116 cells assessed as body weight loss at 60 mg/kg, po administered for 8 days; type: organism-based; settings: in vivo, 192 h, time 8 day
HT-29 = experiment: Antitumor activity against human HT-29 cells xenografted in nu/nu mouse assessed as tumor growth inhibition at 60 mg/kg, po administered for 10 days; type: functional, organism-based; settings: time 10.0 day
[25] = Antitumor activity against human Acute myeloid leukemic cell xenografted in nu/nu mouse assessed as increase in median survival time at 120 mg/kg, po administered for 2 days and measured after 10 days in presence of cytarabine (reference value: 34 days); settings: time 2 day

In the case of `CN1CCN(c2ccc(OC(F)(F)F)c(Nc3ncc4c(n3)-c3c(c(C(N)=O)nn3CCO)CC4)c2)CC1` [ONVANSERTIB], the IC50 [1] is reported as > 10 µM, the IC50 [2] is reported as > 10 µM and the IC50 [3] is reported as > 10 µM. The IC50 [4] was > 10 µM, the Activity [5] was 83% and the Activity [6] was 137%. The Activity [7] was 127%, the Activity [8] was 113% and the Activity [9] was 74%. It also gave an Activity [10] of 88%, an Activity [11] of 69% and an Activity [12] of 24%. For the same compound, the Activity [13] was 132%, the Activity [14] was 84% and the IC50 (SAOS-2) was 0.045 µM. The IC50 (T98G) was 0.228 µM, the IC50 (C-33-A) was 0.061 µM and the IC50 [15] was 1.72 µM. It also gave an IC50 [16] of 0.015 µM, an IC50 (SK-MES-1) of 0.367 µM and an IC50 [17] of 0.072 µM. It also gave an IC50 (HL-60) of 0.073 µM, a clearance [18] of 20.6 mL/min/kg and a Vd [19] of 1.7 L/kg. The half-life [20] was 0.9 h, the half-life [21] was 5 h and the AUC [22] was 8.6 µM·h. For the same compound, the half-life [23] was 1.6 h, the Activity [24] was “Toxic” and the TGI (HT-29) was “Active”. The Time [25] was 79 days.
